# Shown is part of a subset that was picked to be rich in hits.
# UPR CHOP act – activators of apoptotic CHOP UPR arm, primary screen, cell-based, CHO-CHOP luciferase reporter, luminescence, uHTS; UPR activation; percent of tunicamycin response over DMSO baseline; activation, % at 10 µM; hit rate 0.34% among 330,000; AID 449763, 2010;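 active = at 10 µM dose, activation of 40% or more, normalized to positive control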;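 note: 100% = tunicamycin at 10 µg/mL and 0% = DMSO alone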
#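 System: CHO-CHOP luciferase reporter cell line; amount: 500 cells/well; buffer or medium: F12 medium containing 10% fetal bovine serum; incubation: 6 h compound exposure at 37 °C after overnight seeding; measured by: luciferase luminescence after 10 min with Steady-Glo reagent; evaluation: % reporter activation, DMSO baseline versus tunicamycin full activation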
# pCIP destab – p/CIP-EGFP fusion destabilizers, primary screen, fluorescence, F442A cells. Q05BA5. 16 h. decrease of EGFP signal, % at 10 µM. hit rate 0.01% among 290,000. AID 1984, 2009;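 active = EGFP signal decrease of at least 30% at 10 µM or well 3 SD below plate mean, unless failing retest; inactive = the rest, including hits failing retest or dose response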
# B2AR ag – beta2AR agonists driving receptor internalization, primary screen, cell-based, FAP fluorogen, flow cytometry; Beta-2 adrenergic receptor (Homo sapiens), P07550; hit rate 0.43% among 340,000; Am2.2-beta2AR cells; response, % (concentration not given with the values); AID 504454, 2011;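 active = response above a set limit, near 3 SD of response in nonfluorescent compounds, cut at about 42% in these data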
# XBP1 UPR activ – activators of adaptive XBP1 UPR arm, primary screen, cell-based, CHO-XBP1 luciferase reporter, luminescence, uHTS | activation, % at 20 µM | IRE1-XBP1 UPR activation; percent of tunicamycin response, DMSO as zero | hit rate 0.33% among 330,000;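 active = versus positive control, 20 µM dose yields 30% or more activation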;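 note: 100% = tunicamycin at 10 µg/mL and 0% = DMSO only wells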
#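 assay system = CHO-XBP1 luciferase reporter cells | amount = 1000 cells/well | buffer or medium = F12 plus 10% FBS | compound dosing = single point, 20 µM final compound, 1% DMSO | incubation = 16-18 h cell attachment at 37 °C, then 6 h compound exposure | detection = Steady-Glo luminescence read | controls = tunicamycin 10 µg/mL and vehicle-only wells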
# Dynein cargo inh – inhibitors of GR-EGFP nuclear translocation, primary screen, dynein cargo transport inhibitor project, imaging, high-content, 3617.4 mouse cells | test concentration mostly 20 µM; stimulated with dexamethasone, 1 µM; active compounds read low | z-score, hits read low | hit rate 0.47% among 220,000 | AID 1381, 2008;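 active = plate z-score of nuclear minus cytoplasmic receptor signal below a set negative limit, without overly bright fluorescence or cell loss, cut at about -3.5 in these data, passing the limit was not always enough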;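 note: z-score of nuclear minus cytoplasmic ring GR-EGFP intensity difference per well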
#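 medium = tetracycline-free induction medium containing charcoal-stripped FBS | probe or stimulus = dexamethasone, 1.0 µM final | timing = 48 h induction, then 1 h compound, then 30 min agonist, 37 °C | detection = automated 10x imaging of fixed Hoechst-stained cells | read-out basis = nuclear versus cytoplasmic GR-EGFP signal, averaged per well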
# CHOP inh – inhibitors of CHOP promoter induction, primary screen, cell-based, unfolded protein response, luciferase reporter; inhibition, % at 10 µM; AID 2732, 2010; hit rate 3.8% among 220,000; CHO-K1 CHOP-promoter luciferase, tunicamycin-induced, 15-18 h;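 active = compounds that reduced the stress-induced luciferase reporter signal by more than about 70% of percent inhibition, limit read from the data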;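 note: 0% = tunicamycin plus vehicle and 100% = wells without tunicamycin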
# CHOP inh conf – retest of CHOP induction inhibitors, confirmation, cell-based | CHO-CHOP promoter luciferase reporter, tunicamycin-induced, luminescence | inhibition, % at 10 µM | hit rate 45% among 2,100 | shares compounds with CHOP inh;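 active = mean of three repeat readings of reporter signal inhibition above a set limit, cut at about 70% in these data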;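 note: 0% = tunicamycin plus vehicle and 100% = wells lacking tunicamycin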
# Numbers without * were called inactive; · = no result shown.
SMILES,UPR CHOP act,pCIP destab,B2AR ag,XBP1 UPR activ,Dynein cargo inh,CHOP inh,CHOP inh conf
Cc1ccc(NC(=O)c2ccc(C#CC3(O)CCCCC3)cc2)cc1C,5.2,-9.5,3.2,3.9,-0.346,100.9*,105.7*
Cc1ccc(O)c(-c2cc(-c3ccccc3[N+](=O)[O-])[nH]n2)c1,3.9,-1.1,2.0,-0.5,0.205,7.7,·
COc1cccc(NC(=O)C(c2ccccc2)N2CCN(CC(=O)N3CCOCC3)CC2)c1 (stereo unspecified),2.5,·,-6.2,-2.1,·,·,·
CC1(C)CC(=O)C2=C(C1)OC1=C(C(=O)CC(C)(C)C1)C2c1ccc(O)c([N+](=O)[O-])c1,-0.6,10.9,7.5,-1.7,0.481,24.8,·
CCc1nc(SCc2ccc(OCC(C)C)cc2)n[nH]1,5.8,-27.0,-7.7,-1.9,·,·,·
Cc1ccc2oc(-c3cccc(NC(=O)Cn4cnc5c(=O)n(C)c(=O)n(C)c54)c3)nc2c1,4.4,-24.0,·,26.4,-1.22,103.6*,68.6
CS(=O)(=O)c1ccc(Sc2nc3ccccc3s2)c([N+](=O)[O-])c1,1.7,-0.6,2.2,-2.0,2.2,6.3,·
CCOc1ccc(C(=O)OC2CCCN(C)C2)cc1 (stereo unspecified),3.1,-8.9,-6.7,-1.8,·,·,·
O=C(COc1cccc(F)c1)Nc1nc(-c2cccnc2)cs1,-1.8,·,7.8,0.8,·,·,·
Cc1cc(Cl)ccc1OCc1n[nH]c(=S)n1C1CCCCC1,-0.9,-5.9,-0.3,-2.4,-0.649,102.9*,119.2*
CN(C)c1nc(NNC(=O)c2ccccc2)nc(N(C)C)n1,·,·,5.5,·,·,·,·
CC(C)CN(C(=O)CCC(=O)OCc1ccc(Cl)cc1Cl)c1c(N)n(CC(C)C)c(=O)[nH]c1=O,2.6,·,3.8,0.5,·,·,·
Cn1c(=O)c2ncn(CC(=O)Nc3ccc4oc(-c5cccc6ccccc56)nc4c3)c2n(C)c1=O,·,·,·,·,-1.07,·,·
COc1ccc(NC(=O)/C(Cl)=C(/Cl)S(=O)Cc2ccccc2Cl)cn1 (stereo unspecified),-10.9,29.1,57.9*,-6.7,-4.95*,109.7*,119.7*
Cc1cccc(Nc2nc(N)c([N+](=O)[O-])c(NCc3ccccc3)n2)c1,1.5,-3.4,-4.7,3.1,-0.285,101.9*,24.7
O=C(NC1CCCCC1)C(c1ccc(F)cc1)N(Cc1ccccc1)C(=O)CN1C(=O)c2ccccc2S1(=O)=O (stereo unspecified),5.8,3.9,-8.7,23.1,-0.129,109.3*,79.5*
Cc1nn(Cc2ccccc2)c(Cl)c1C(=O)OCC(=O)NC(=O)NC12CC3CC(CC(C3)C1)C2,-0.4,1.2,4.7,0.8,0.172,66.8,·
O=C(NC(Nc1nc2ccc([N+](=O)[O-])cc2s1)(C(F)(F)F)C(F)(F)F)c1ccccc1Cl,25.2,-1.6,13.0,-1.2,-0.504,97.0*,125.0*
C/C(CC(C)C)=N/Nc1ccc([N+](=O)[O-])cc1[N+](=O)[O-],-0.7,-2.8,6.3,4.0,0.156,56.1,·
O=C(CNC(=O)c1ccccc1Cl)N/N=C/c1ccc2c(c1)OCO2,3.6,-2.8,6.7,0.9,·,·,·
O=C1c2ccccc2CN1Cc1ccccc1,0.3,1.0,-8.5,-2.8,·,·,·
COc1cccc(OCC(=O)Nc2ccccc2C(=O)Nc2ccc(C(=O)O)cc2)c1,3.0,-3.4,-6.2,-5.7,·,·,·
Oc1ccccc1-c1cc(-c2ccccc2Cl)[nH]n1,1.9,-11.4,-10.1,-1.1,1.07,98.8*,10.0
Nc1ccc2oc(-c3cc(Br)ccc3Cl)nc2c1,-4.5,0.4,-12.6,-2.9,-0.306,96.9*,73.6*
Nc1cc(N)c(OCC(F)(F)F)cc1OCC(F)(F)F,-1.3,-0.6,1.3,-1.7,-0.388,101.8*,-0.4
SMILES,UPR CHOP act,pCIP destab,B2AR ag,XBP1 UPR activ,Dynein cargo inh,CHOP inh,CHOP inh conf
CCOC(=O)c1c(C)n(C)c2ccc(OC(C)=O)cc12,1.3,4.1,-1.0,-0.2,0.133,1.2,·
O=C(O)C1CCC(NSc2ccccc2[N+](=O)[O-])CC1 (stereo unspecified),-0.5,-15.9,3.5,-5.0,-0.00844,12.4,·
COCc1ccc(CN2CCC(n3nccc3NC(=O)CCOc3ccccc3)CC2)o1,-0.3,-4.1,8.3,-7.1,·,·,·
CNc1ccc(Br)cc(C(=O)/C=C/c2cccc(Cl)c2Cl)c1=O,·,-10.2,-115.4,·,-4.05,101.4*,-99.8
COc1ccc(C(=O)On2c(-c3ccc(Br)cc3)nc3ccccc3c2=O)cc1,3.1,-1.9,15.3,8.9,-0.58,105.5*,68.7
CCCCOC(=O)c1ccc(NC(=O)c2ccoc2C)cc1,7.1,6.2,2.6,-1.0,-0.411,101.0*,46.7
CC(=O)Nc1ccc(S(=O)(=O)N2CCCN(c3nc(C)cc(C)c3C#N)CC2)cc1,-1.3,6.7,-9.0,-4.4,·,·,·
CC(=O)Oc1c(C)c2c3c(c1OC(C)=O)[C@@H](C)CC[C@@H]3[C@@H](C)C[C@H]2C=C(C)C,3.0,·,5.1,5.2,·,·,·
Cc1onc(-c2ccccc2)c1-c1nnc(-c2ccccc2C(F)(F)F)o1,-1.8,3.8,-2.3,-1.5,0.566,18.8,·
Cc1cc(/C=N/Nc2nc(N)ncc2[N+](=O)[O-])c(C)n1-c1cccc(C(F)(F)F)c1,7.8,-3.6,·,16.8,-0.468,98.0*,95.9*
O=S1(=O)C=C(Sc2nnc(-c3ccccc3)o2)c2ccccc21,-10.9,-7.4,-407.4,-6.0,-4.07*,·,124.6*
Cc1cc(C)n(C(=O)COc2ccc([N+](=O)[O-])cc2)n1,-1.9,-5.1,-0.6,0.9,0.244,11.0,·
COc1ccc(Nc2c([N+](=O)[O-])ccc3c2=NC2(CCCCC2)N=3)cc1,2.8,-1.8,0.0,-1.9,-0.686,37.5,·
CC(=O)Nc1ccc(NC2=C/C(=N/S(=O)(=O)c3cccs3)c3ccccc3C2=O)cc1,2.3,4.9,31.3,-4.1,-0.014,107.3*,-41.7
Cc1nn2c(N)c(C#N)cnc2c1-c1ccc(Cl)cc1,-0.8,-0.2,-0.3,-1.8,0.427,97.8*,-26.0
CCOc1ccc(/C=N/N2C(=O)C(CC(=O)Nc3ccc(F)cc3F)SC2=NC)cc1OC (stereo unspecified),-2.2,-6.2,16.2,2.0,1.26,106.4*,14.5
c1ccc2c(c1)N1CCCN=C1N2CCN1CCCCC1,-3.2,-9.6,-7.1,-2.2,-0.297,-3.6,·
CN1CCc2c(sc(NC(=O)c3cc4cc([N+](=O)[O-])ccc4s3)c2C(N)=O)C1,·,-31.4,·,·,-0.225,101.3*,132.3*
Cn1c(SCC(=O)N/N=C/c2ccc([N+](=O)[O-])s2)nnc1-c1ccccc1,10.4,-1.8,-23.8,4.0,-0.337,104.8*,-8.5
